Reference: ChEMBL document CHEMBL4339218, “Discovering New Casein Kinase 1d Inhibitors with an Innovative Molecular Dynamics Enabled Virtual Screening Workflow” (ACS Med Chem Lett, 2019)

Assays:
[1] = target: T1, Casein kinase I isoform delta (Homo sapiens, UniProt P48730); experiment: Inhibition of CSNK1D (unknown origin) using CSNK1D/Ser/Thr 11 peptide incubated for 1 hr by FRET based Z'-LYTE assay
Procedure, shortened: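 Full dose–response curve used for IC50. Duplicates, averaged with SD. Protease development reagent B (1:16) then added. Phosphorylation taken from the donor coumarin/acceptor fluorescein emission ratio at 400 nm excitation.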
Target sequence in this assay (P48730 whole entry, canonical isoform): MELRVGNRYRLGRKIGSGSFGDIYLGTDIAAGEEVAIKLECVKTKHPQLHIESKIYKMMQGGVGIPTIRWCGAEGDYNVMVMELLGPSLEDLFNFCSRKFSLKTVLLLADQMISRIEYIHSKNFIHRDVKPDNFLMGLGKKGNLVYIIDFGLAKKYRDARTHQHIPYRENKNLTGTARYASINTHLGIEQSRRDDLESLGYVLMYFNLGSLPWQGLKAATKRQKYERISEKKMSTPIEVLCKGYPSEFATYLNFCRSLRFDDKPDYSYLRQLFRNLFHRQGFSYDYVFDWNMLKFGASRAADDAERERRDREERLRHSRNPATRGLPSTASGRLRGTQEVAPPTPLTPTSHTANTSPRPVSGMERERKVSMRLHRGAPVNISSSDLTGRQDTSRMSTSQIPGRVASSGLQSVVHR

[2] = target: T1, Casein kinase I isoform delta; experiment: Inhibition of CSNK1D (unknown origin) at 1 uM using CSNK1D/Ser/Thr 11 peptide incubated for 1 hr by FRET based Z'-LYTE assay relative to untreated control
Procedure, shortened: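 Single-point test at 1 μM ligand, in duplicate, reported as mean ± SD. Coupled-enzyme FRET readout in which a development protease cleaves only nonphosphorylated peptide. Development reagent B (1:16) then added. Coumarin/fluorescein emission ratio read after 400 nm excitation.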
Target sequence in this assay (P48730 whole entry, looked up, canonical isoform): as the sequence (P48730 whole entry, canonical isoform) above

| SMILES | IC50 [1] | inhibition [2] |
| --- | --- | --- |
| Fc1ccc(-c2n[nH]c3ccc(-c4n[nH]c(CN5CCCC5)n4)cc23)cc1 | 848 nM | 53% |
| CNC(=O)c1ccc2[nH]nc(-c3cccc(C(=O)NCc4cccc5ccccc45)c3)c2c1 | 354 nM | 80% |
| CN(C)Cc1n[nH]c(-c2ccc3[nH]nc(-c4cccc(C(=O)Nc5ccc(F)cc5)c4)c3c2)n1 | 134 nM | 99% |
| CNC(=O)c1ccc2[nH]nc(-c3cccc(C(=O)Nc4cc(-c5ccccn5)n[nH]4)c3)c2c1 | – | 57% |
| O=C1CCCN1Cc1nnc(-c2ccc3[nH]nc(-c4ccc(F)cc4)c3c2)[nH]1 | – | 25% |
| CNC(=O)c1ccc2[nH]nc(-c3cccc(C(=O)NCc4cnc(C)nc4N)c3)c2c1 | – | 92% |
| C[C@@H](NC(=O)c1ccc2[nH]nc(-c3cccc(NS(C)(=O)=O)c3)c2c1)c1ccccc1 | 1030 nM | 66% |
